Four compounds from ChEMBL document CHEMBL1121917, “Structure--activity relationships in a broad-spectrum anthelmintic series. Acid chloride phenylhydrazones. 1. Aryl substitutions and chloride variations” (1981) can be followed below.

The species named for assay [1] is Canis familiaris. The assay is described as follows: Percent reduction in Uncinaria eggs per gram, after oral treatment of 100 mg/dog dose of compound in a single treatment. It counts as functional, Canis lupus familiaris, Egg. In outline:
(§1)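 Dogs naturally infected with Toxascaris leonina were experimentally infected with mixed Ancylostoma caninum and Uncinaria stenocephala larvae. Finely ground compound was given orally in gelatin capsules. Three egg count determinations were made before and three after treatment in each experiment.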

For assay [2], the species on record is Canis familiaris. The assay is described as follows: Percent reduction in Uncinaria eggs per gram, after oral treatment of 200 mg/dog dose of compound in a single treatment. It counts as functional, Canis lupus familiaris, Egg. In outline: as §1
The species named for assay [3] is Canis familiaris. The assay is described as follows: Percent reduction in Toxascaris eggs per gram, after oral treatment of 100 mg/dog dose of compound in a single treatment. It counts as functional, Canis lupus familiaris, Egg. The procedure, abridged:
as §1

The species named for assay [4] is Canis familiaris. Description: Percent reduction in Toxascaris eggs per gram, after oral treatment of 200 mg/dog dose of compound in a single treatment. It counts as functional, Canis lupus familiaris, Egg. The procedure, abridged: as §1
The species named for assay [5] is Mus musculus. Description: Percent clearance of Nematospiroides dubius from mouse after oral treatment of 1.87 mg/mouse/day. It counts as functional. In outline: (§2)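 Mice naturally carrying Syphacia obvelata were experimentally infected with Nematospiroides dubius and Hymenolepis nana, then grouped after a 2-week prepatency. Finely ground compound was suspended in aqueous 0.10% carboxymethylcellulose, 0.04% polysorbate 80 and 0.0042% polyparaben, and 0.1 mL was given orally by cannula once daily for 4 days to five mice. Necropsy followed 2 days later, scoring presence or absence of each parasite. Control clearance was subtracted from the treated clearance.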

For assay [6], the species on record is Mus musculus. The assay is described as follows: Percent clearance of Syphacaia obvelata from mouse after oral treatment of 1.87 mg/mouse/day. It counts as functional. In outline: as §2
Assay [7] is filed under the species Mus musculus. The assay is described as follows: Percent clearance of Nematospiroides dubius from mouse after oral treatment of 7.55 mg/mouse/day. It counts as functional. In outline: as §2
Assay [8] is filed under the species Mus musculus. Description: Percent clearance of Hymenolepis nana from mouse after oral treatment of 7.5 mg/mouse/day. It counts as functional. The procedure, abridged: as §2
Assay [9] has as its system Ovis aries. Description: Percent reduction in Trichuris eggs per gram, after treatment with 100 mg/kg dose of compound perorally in sheep. It counts as functional, Egg. To be noted: route oral. The procedure, abridged: (§3)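 Naturally parasitized lambs, dosed orally either with a suspension by stomach tube or with finely ground compound in gelatin capsules by balling gun. Activity was scored by the clinical test method, meaning a significant fall in helminth egg counts after treatment.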

Assay [10] has as its system Ovis aries. The assay is described as follows: Percent reduction in Oesophagostomum eggs per gram, after treatment with 100 mg/kg dose of compound perorally in sheep. It counts as functional, Egg. To be noted: route oral. In outline: (§4)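 Naturally parasitized lambs were dosed orally at the stated mg/kg. Dosing was either as a suspension of finely ground compound by stomach tube, or as ground compound weighed into gelatin capsules and given by balling gun. Activity was scored by the clinical test method: the decrease in posttreatment helminth eggs per gram.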

Assay [11] concerns Ovis aries. Description: Percent reduction in Trichostrongylus eggs per gram, after treatment with 100 mg/kg dose of compound perorally in sheep. It counts as functional, Egg. To be noted: route oral. In outline:
as §3

Assay [12] deals with Ovis aries. The assay is described as follows: Percent reduction in Ostertagia eggs per gram, after treatment with 100 mg/kg dose of compound perorally in sheep. It counts as functional, Egg. To be noted: route oral. In outline:
as §4

Assay [13] deals with Ovis aries. Description: Percent reduction in Cooperia eggs per gram, after treatment with 100 mg/kg dose of compound perorally in sheep. The conditions noted are these: route oral. It counts as functional, Egg. The procedure, abridged: (§5)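 Naturally parasitized lambs received compound orally, either as the aqueous suspension by stomach tube or as finely ground powder in gelatin capsules by balling gun. Activity was judged by the clinical test method, as a significant decrease in posttreatment helminth egg counts.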

Assay [14] deals with Ovis aries. The assay is described as follows: Percent reduction in Haemonchus eggs per gram, after treatment of 100 mg/kg dose of compound perorally in sheep. It counts as functional, Egg. The conditions noted are these: route oral. The procedure, abridged:
as §5

Assay [15] concerns Ovis aries. The assay is described as follows: Percent reduction in Strongyloides eggs per gram, after treatment with 100 mg/kg dose of compound perorally in sheep. It counts as functional, Egg. To be noted: route oral. The procedure, abridged:
as §3

Assay [16] is filed under the species Mus musculus. The assay is described as follows: Percent clearance of Nematospiroides dubius from mouse after oral treatment of 0.57 mg/mouse/day. It counts as functional. The procedure, abridged: as §2
Assay [17] is filed under the species Mus musculus. The assay is described as follows: Percent clearance of Syphacaia obvelata from mouse after oral treatment of 0.57 mg/mouse/day. It counts as functional. The procedure, abridged: as §2

For the compound `Cl/C(=N\Nc1ccccc1)c1ccc(I)cc1`, the Reduction was found to be 41% in the assay filed under Canis familiaris [1], 63% in the assay filed under Canis familiaris [2], 0% in the assay filed under Canis familiaris [3] and 100% in the assay filed under Canis familiaris [4]. For the same compound, the Parasite_Clearance in the assay filed under Mus musculus [5] stood at 80%; in the assay filed under Mus musculus [6], 100%.

`O=[N+]([O-])c1ccc(/C(Cl)=N/Nc2ccccc2)cc1`: the Parasite_Clearance in the assay filed under Mus musculus [7] and in the assay filed under Mus musculus [8] was 0% throughout.

For the compound `Cl/C(=N\Nc1ccc(Cl)c(Cl)c1Cl)c1ccccc1`, the Reduction with Ovis aries [9] is 0%; in the assay with Ovis aries [10] it was 0%; in the assay with Ovis aries [11] it was 0%; in the assay on Ovis aries [12], 0%; in the assay with Ovis aries [13], 89%; with Ovis aries [14], 0%. This compound also gave a Reduction in the assay with Ovis aries [15] of 95%.

Consider `Cl/C(=N\Nc1ccccc1)c1cc(Cl)cc(Cl)c1`, for which the Parasite_Clearance is recorded as 0% in the assay filed under Mus musculus [16] and 25% in the assay listed under Mus musculus [17].
